How the values were obtained:
MGC-803 = assay: Anticancer activity against human MGC-803 cells assessed as inhibition of cell growth measured after 72 hrs by MTT assay; format: functional, cell-based; conditions: MGC-803, 72 h
In short: (§1)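 Cells seeded at 3000 exponentially growing cells/well and incubated 12 h at 37 °C. Medium then replaced with fresh medium containing graded compound concentrations for 72 h; 5-FU positive control. MTT (5 mg/mL solution) added for 4 h, formazan dissolved in DMSO, absorbance read at 570 nm (reference 630 nm). Relative percentage inhibition of viable cells calculated; IC50 reported as mean ± standard deviation.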

HeLa = assay: Anticancer activity against human HeLa cells assessed as inhibition of cell growth measured after 72 hrs by MTT assay; format: functional, cell-based; in short: as §1
MCF7 = assay: Anticancer activity against human MCF7 cells assessed as inhibition of cell growth measured after 72 hrs by MTT assay; format: functional, cell-based; conditions: MCF7, 72 h; in short: as §1
[1] = tested on: Human immunodeficiency virus 1; assay: Anti-HIV activity against HIV-1 3B infected in human MT4 cells assessed as protection against virus-induced cytopathicity measured after 5 days by MTT assay; format: functional, organism-based; conditions: Human immunodeficiency virus 1, 3B, MT4, 120 h

In the case of `C[C@H]1O[C@@H](n2cc(F)c(N)nc2=O)[C@H](O)[C@H]1OCP(=O)(O)O`, the IC50 (MGC-803) is reported as over 16 µM, the IC50 (HeLa) is reported as over 16 µM and the IC50 (MCF7) is reported as over 16 µM.
Work on `Cc1cn([C@H]2C[C@@H](OCP(=O)(O)O)CO2)c(=O)[nH]c1=O` yielded an EC50 [1] of 6.59 µM.
In the case of `C[C@H]1O[C@@H](n2cc(Cl)c(=O)[nH]c2=O)[C@H](O)[C@H]1OCP(=O)(O)O`, the IC50 (MGC-803) is reported as over 16 µM, the IC50 (HeLa) is reported as over 16 µM and the IC50 (MCF7) is reported as over 16 µM.
`C[C@H]1O[C@@H](n2cc(F)c(=O)[nH]c2=O)[C@H](O)[C@H]1OCP(=O)(O)O` was tested, and the IC50 (MGC-803) was over 16 µM, the IC50 (HeLa) was over 16 µM and the IC50 (MCF7) was over 16 µM.
`Cc1cn([C@@H]2O[C@H](C)[C@H](OCP(=O)(O)O)[C@H]2O)c(=O)[nH]c1=O` gave an IC50 (MGC-803) of over 16 µM, an IC50 (HeLa) of over 16 µM and an IC50 (MCF7) of over 16 µM.
`Nc1ncnc2c1ncn2[C@H]1C[C@@H](OCP(=O)(O)O)CO1` gave an EC50 [1] of 2.5 µM.
In the case of `C[C@H]1O[C@@H](n2ccc(N)nc2=O)[C@H](O)[C@H]1OCP(=O)(O)O`, the IC50 (MGC-803) is reported as over 16 µM, the IC50 (HeLa) is reported as over 16 µM and the IC50 (MCF7) is reported as over 16 µM.
`C[C@H]1O[C@@H](n2ccc(=O)[nH]c2=O)[C@H](O)[C@H]1OCP(=O)(O)O` showed an IC50 (MGC-803) of over 16 µM, an IC50 (HeLa) of over 16 µM and an IC50 (MCF7) of over 16 µM.
Work on `C[C@H]1O[C@@H](n2cnc3c(N)ncnc32)[C@H](O)[C@H]1OCP(=O)(O)O` yielded an IC50 (MGC-803) of over 16 µM, an IC50 (HeLa) of over 16 µM and an IC50 (MCF7) of over 16 µM.
